Key:
[1] = test system: Staphylococcus aureus; assay: Antibacterial activity against Staphylococcus aureus ATCC 6538 after 24 hrs by microdilution method; type: functional; conditions: ATCC 6538, 24 h
Summary of the method: (§1)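 Broth microdilution in 96-well plates. Bacterial suspensions were adjusted in sterile saline to 1.0 × 10⁵ CFU/ml, prepared daily and kept at 4 °C. Compound was added to LB broth with 1.0 × 10⁴ CFU per well and shaken at 160 rpm for 24 h at […] (so in the source). MIC is the lowest concentration with no visible growth under a binocular microscope. OD655 was also read. Duplicate, repeated three times.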

[2] = test system: Bacillus cereus; assay: Antibacterial activity against clinical isolate of Bacillus cereus after 24 hrs by microdilution method; type: functional; summary of the method: as §1
[3] = test system: Micrococcus flavus; assay: Antibacterial activity against Micrococcus flavus ATCC 10240 after 24 hrs by microdilution method; type: functional; conditions: ATCC 10240, 24 h; summary of the method: as §1
[4] = test system: Listeria monocytogenes; assay: Antibacterial activity against Listeria monocytogenes NCTC 7973 after 24 hrs by microdilution method; type: functional; conditions: NCTC 7973, 24 h; summary of the method: as §1
[5] = test system: Pseudomonas aeruginosa; assay: Antibacterial activity against Pseudomonas aeruginosa ATCC 27853 after 24 hrs by microdilution method; type: functional; conditions: ATCC 27853, 24 h; summary of the method: as §1
[6] = test system: Salmonella typhimurium; assay: Antibacterial activity against Salmonella Typhimurium ATCC 13311 after 24 hrs by microdilution method; type: functional, Salmonella enterica subsp. enterica serovar Typhimurium; conditions: Salmonella enterica, ATCC 13311, 24 h; summary of the method: as §1
[7] = test system: Escherichia coli; assay: Antibacterial activity against Escherichia coli ATCC 35210 after 24 hrs by microdilution method; type: functional; conditions: ATCC 35210, 24 h; summary of the method: as §1
[8] = test system: Enterococcus faecalis; assay: Antibacterial activity against Enterococcus faecalis isolated from human after 24 hrs by microdilution method; type: functional; summary of the method: as §1
[9] = test system: Staphylococcus aureus; assay: Antibacterial activity against Staphylococcus aureus ATCC 6538 incubated for 24 hrs followed by serial sub-cultivation for 24 hrs by microdilution method; type: functional; conditions: ATCC 6538, 24 h
Summary of the method: (§2)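 MBC: after the 24 h LB broth microdilution (1.0 × 10⁴ CFU per well, 160 rpm), wells were serially sub-cultured into fresh broth plates and incubated a further 24 h. MBC is the lowest concentration with no visible growth, taken as 99.5% killing of the original inoculum. Duplicate, repeated three times.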

[10] = test system: Bacillus cereus; assay: Antibacterial activity against clinical isolate of Bacillus cereus incubated for 24 hrs followed by serial sub-cultivation for 24 hrs by microdilution; type: functional; summary of the method: as §2
[11] = test system: Micrococcus flavus; assay: Antibacterial activity against Micrococcus flavus ATCC 10240 incubated for 24 hrs followed by serial sub-cultivation for 24 hrs by microdilution; type: functional; conditions: ATCC 10240, 24 h; summary of the method: as §2
[12] = test system: Listeria monocytogenes; assay: Antibacterial activity against Listeria monocytogenes NCTC 7973 incubated for 24 hrs followed by serial sub-cultivation for 24 hrs by microdilution; type: functional; conditions: NCTC 7973, 24 h; summary of the method: as §2
[13] = test system: Pseudomonas aeruginosa; assay: Antibacterial activity against Pseudomonas aeruginosa ATCC 27853 incubated for 24 hrs followed by serial sub-cultivation for 24 hrs by microdilution; type: functional; conditions: ATCC 27853, 24 h; summary of the method: as §2
[14] = test system: Salmonella typhimurium; assay: Antibacterial activity against Salmonella Typhimurium ATCC 13311 incubated for 24 hrs followed by serial sub-cultivation for 24 hrs by microdilution; type: functional, Salmonella enterica subsp. enterica serovar Typhimurium; conditions: Salmonella enterica, ATCC 13311, 24 h; summary of the method: as §2
[15] = test system: Escherichia coli; assay: Antibacterial activity against Escherichia coli ATCC 35210 incubated for 24 hrs followed by serial sub-cultivation for 24 hrs by microdilution; type: functional; conditions: ATCC 35210, 24 h; summary of the method: as §2
[16] = test system: Enterococcus faecalis; assay: Antibacterial activity against Enterococcus faecalis isolated from human incubated for 24 hrs followed by serial sub-cultivation for 24 hrs by microdilution; type: functional; summary of the method: as §2
[17] = test system: Aspergillus ochraceus; assay: Antifungal activity against Aspergillus ochraceus ATCC 12066 after 72 hrs by serial dilution technique; type: functional; conditions: ATCC 12066, 72 h
Summary of the method: (§3)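 Modified microdilution in 96-well plates. Fungi were kept on malt agar at 4 °C. Spores were washed off in sterile 0.85% saline with 0.1% Tween 80. Compounds were dissolved at 1 mg/ml in 5% DMSO with 0.1% Tween 80 and added to malt broth with inoculum. Plates were shaken at 160 rpm for 72 h at 28 °C. Duplicate, repeated three times.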

[18] = test system: Aspergillus niger; assay: Antifungal activity against Aspergillus niger ATCC 6275 after 72 hrs by serial dilution technique; type: functional; conditions: ATCC 6275, 72 h; summary of the method: as §3
[19] = test system: Aspergillus flavus; assay: Antifungal activity against Aspergillus flavus ATCC 9643 after 72 hrs by serial dilution technique; type: functional; conditions: ATCC 9643, 72 h; summary of the method: as §3
[20] = test system: Talaromyces funiculosus; assay: Antifungal activity against Penicillium funiculosum ATCC 36839 after 72 hrs by serial dilution technique; type: functional; conditions: ATCC 36839, 72 h; summary of the method: as §3
[21] = test system: Penicillium ochrochloron; assay: Antifungal activity against Penicillium ochrochloron ATCC 9112 after 72 hrs by serial dilution technique; type: functional; conditions: ATCC 9112, 72 h; summary of the method: as §3
[22] = test system: Trichoderma viride; assay: Antifungal activity against Trichoderma viride IAM 5061 after 72 hrs by serial dilution technique; type: functional; conditions: IAM 5061, 72 h; summary of the method: as §3
[23] = test system: Candida albicans; assay: Antifungal activity against Candida albicans isolated from human after 72 hrs by serial dilution technique; type: functional; summary of the method: as §3
[24] = test system: Aspergillus ochraceus; assay: Antifungal activity against Aspergillus ochraceus ATCC 12066 incubated for 72 hrs followed by serial sub-cultivation for 72 hrs by serial dilution technique; type: functional; conditions: ATCC 12066, 72 h
Summary of the method: (§4)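 MFC: material from 72 h malt broth microdilution wells was serially sub-cultured into fresh broth plates and incubated a further 72 h at 28 °C. Fungicidal concentration is taken from growth after sub-culture. Duplicate, repeated three times.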

[25] = test system: Aspergillus fumigatus; assay: Antifungal activity against Aspergillus fumigatus isolated from human incubated for 72 hrs followed by serial sub-cultivation for 72 hrs by serial dilution technique; type: functional; summary of the method: as §4
[26] = test system: Aspergillus niger; assay: Antifungal activity against Aspergillus niger ATCC 6275 incubated for 72 hrs followed by serial sub-cultivation for 72 hrs by serial dilution technique; type: functional; conditions: ATCC 6275, 72 h; summary of the method: as §4
[27] = test system: Aspergillus flavus; assay: Antifungal activity against Aspergillus flavus ATCC 9643 incubated for 72 hrs followed by serial sub-cultivation for 72 hrs by serial dilution technique; type: functional; conditions: ATCC 9643, 72 h; summary of the method: as §4
[28] = test system: Talaromyces funiculosus; assay: Antifungal activity against Penicillium funiculosum ATCC 36839 incubated for 72 hrs followed by serial sub-cultivation for 72 hrs by serial dilution technique; type: functional; conditions: ATCC 36839, 72 h; summary of the method: as §4
[29] = test system: Penicillium ochrochloron; assay: Antifungal activity against Penicillium ochrochloron ATCC 9112 incubated for 72 hrs followed by serial sub-cultivation for 72 hrs by serial dilution technique; type: functional; conditions: ATCC 9112, 72 h; summary of the method: as §4
[30] = test system: Trichoderma viride; assay: Antifungal activity against Trichoderma viride IAM 5061 incubated for 72 hrs followed by serial sub-cultivation for 72 hrs by serial dilution technique; type: functional; conditions: IAM 5061, 72 h; summary of the method: as §4
[31] = test system: Candida albicans; assay: Antifungal activity against Candida albicans isolated from human incubated for 72 hrs followed by serial sub-cultivation for 72 hrs by serial dilution technique; type: functional; summary of the method: as §4
[32] = test system: Pseudomonas aeruginosa; assay: Ratio of ampicillin MIC to compound MIC for Pseudomonas aeruginosa ATCC 27853; type: functional
[33] = test system: Aspergillus ochraceus; assay: Ratio of bifonazole to compound for Aspergillus ochraceus ATCC 12066; type: functional
[34] = test system: Aspergillus niger; assay: Ratio of bifonazole to compound for Aspergillus niger ATCC 6275; type: functional
[35] = test system: Talaromyces funiculosus; assay: Ratio of bifonazole to compound for Penicillium funiculosum ATCC 36839; type: functional
[36] = test system: Penicillium ochrochloron; assay: Ratio of bifonazole to compound for Penicillium ochrochloron ATCC 9112; type: functional
[37] = test system: Trichoderma viride; assay: Ratio of bifonazole to compound for Trichoderma viride IAM 5061; type: functional
[38] = test system: Candida albicans; assay: Ratio of bifonazole to compound for Candida albicans isolated from human; type: functional
[39] = test system: Aspergillus ochraceus; assay: Ratio of ketoconazole to compound for Aspergillus ochraceus ATCC 12066; type: functional
[40] = test system: Aspergillus fumigatus; assay: Ratio of ketoconazole to compound for Aspergillus fumigatus isolated from human; type: functional
[41] = test system: Penicillium ochrochloron; assay: Ratio of ketoconazole to compound for Penicillium ochrochloron ATCC 9112; type: functional
[42] = test system: Candida albicans; assay: Ratio of ketoconazole to compound for Candida albicans isolated from human; type: functional
[43] = test system: Aspergillus ochraceus; assay: Antifungal activity against Aspergillus ochraceus after 72 hrs by serial dilution technique

CCNc1nc(C)c(C(=O)/C=C/c2ccccc2Cl)s1
98.1 µM: MIC [4] | MBC [9] | MBC [11]
32.7 µM: MIC [2] | MIC [17] | MIC [20] | MIC [21] | MIC [22] | MIC [23]
65.3 µM: MIC [3] | MBC [10] | MFC [25] | MFC [26] | MFC [27] | MFC [28] | MFC [29] | MFC [30] | MFC [31]
81.7 µM: MIC [1]
10: Ratio [32] | Ratio [33] | Ratio [34] | Ratio [35] | Ratio [36] | Ratio [37] | Ratio [38] | Ratio [39] | Ratio [40] | Ratio [41] | Ratio [42]
114 µM: MBC [12]
61.1 µM: MBC [13] | MBC [14] | MBC [15] | MBC [16]
49 µM: MIC [18] | MIC [19] | MFC [24] | MIC [43]
48.9 µM: MIC [5] | MIC [6] | MIC [7] | MIC [8]
